Measured values collected from several papers.
Observed: metabolic stability

For `O=C(Nc1ccc(CN2CCOCC2)c(C(F)(F)F)c1)c1ccc(C#Cc2cccc3cnccc23)cn1`, the half-life was 13.4 min (mouse; liver microsomes).
For `COc1cc(C2Oc3cc([C@H]4Oc5cc(O)cc(O)c5C(=O)[C@@H]4O)ccc3OC2CO)ccc1O` (stereo partly drawn), the half-life was 82.5 min (mouse; liver microsomes; 1 µM).
`N=c1c2c(-c3ccccc3)c(-c3ccccc3)n(Cc3ccccc3)c2ncn1C1CCOCC1` gave a half-life of 30 min (male CD-1 mouse; liver microsomes; 1 µM; pH 7.4).
`CC(C)NCC(O)COc1cccc2ccccc12` (stereo not drawn) has a half-life of 11.5 min (mouse; liver microsomes; 1 µM).
`O=C(O)C1CCN(c2ncc(-c3ccc4c(c3)OCCCO4)s2)CC1` gave a half-life of greater than 30 min (mouse; liver microsomes; 1 µM).
`CCCCOC(=O)NS(=O)(=O)c1sc(CC(C)C)cc1-c1ccc2c(c1)CN(C(C)=O)C2` has a half-life of 1.8 min (mouse; liver microsomes; 1 µM; pH 7.4).
For `CN1CCN(Cc2cc(CNC3(c4ccccc4F)CCCC3)ccc2O)CC1`, the half-life was 12 min (mouse; liver microsomes; 4.6 µM; pH 7.5).
With `O=S(=O)(Nc1cccc(-c2nnn[nH]2)c1)c1ccc(Cl)c(Cl)c1Cl` the half-life was 192 min (mouse; liver microsomes).
For `Fc1ccc([C@@H]2CCNC[C@H]2COc2ccc3c(c2)OCO3)cc1`, the half-life was 24 min (CD-1 mouse; liver microsomes; 1 µM; pH 7.4).
The half-life of `O=S(=O)(Nc1cccc(-c2nnn[nH]2)c1)c1ccc(Cl)c2nonc12` is reported as 81 min (mouse; liver microsomes).
The half-life of `CCOC(=O)C1=C(C)N/C(=C/c2cc(C)n(-c3ccc(Cl)cc3)c2C)C1=O` is reported as 24 min (mouse; liver microsomes; 1 µM).
With `CC[C@@H]1C=CC(=O)O[C@@H]1C[C@@H](O)[C@H](C)[C@H](OC)[C@@H](C)Cc1ccccc1` the half-life was 4.4 min (mouse; liver microsomes).
For `CCOC(=O)C1=C(C)N/C(=C/c2cc(C)n(-c3ccc(N4CCOCC4)cc3)c2C)C1=O`, the half-life was 57 min (mouse; liver microsomes; 1 µM).
`O=C(Nc1cncc(-c2nc3ccccc3o2)c1)c1ccc(N2CCNCC2)c([N+](=O)[O-])c1` has a half-life of greater than 110 min (CD-1 mouse; liver microsomes; 1 µM; pH 7.4).
With `COc1cc2[nH]c(C#N)cc2c(C)c1CN1CCC(Nc2ncnc3sc(CC(F)(F)F)cc23)CC1` the half-life was greater than 30 min (CD-1 mouse; liver microsomes; 1 µM; pH 7.4).
The half-life of `N=c1c2c(-c3ccccc3)c(-c3ccccc3)n(CCc3ccccc3)c2ncn1[C@H]1CC[C@H](O)CC1` is reported as greater than 120 min (male CD-1 mouse; liver microsomes; 1 µM; pH 7.4).
The half-life of `CC(C)(C)C[C@@H]1N[C@@H](C(=O)N[C@H]2C[C@](C)(O)C2)[C@H](c2cccc(Cl)c2F)[C@]12C(=O)Nc1cc(Cl)ccc12` is reported as greater than 60 min (mouse; liver microsomes).
With `CCOC(=O)C1=C(C)N/C(=C/c2cc(C)n(-c3ccc(SC(F)(F)F)cc3)c2C)C1=O` the half-life was 23 min (mouse; liver microsomes; 1 µM).
`NC(=O)C1CCN(c2nnc(-c3ccc4c(c3)OCCCO4)s2)CC1` gave a half-life of greater than 30 min (mouse; liver microsomes; 1 µM).
With `CNC(=O)[C@H](Cc1c[nH]cn1)NC(=O)CN(CCCc1ccccc1)CC(=O)OC` the half-life was 26 min (male mouse; liver microsomes; 1 µM; pH 7.4).
The half-life of `NC1(c2ccc(-c3nc4ccn5c(=O)[nH]nc5c4cc3-c3ccccc3)cc2)CCC1` is reported as 85.8 min (CD-1 mouse; liver microsomes; 1 µM; pH 7.4).
The half-life of `COc1ccc(NC(=O)[C@H]2c3ccccc3C(=O)N(CC(C)C)[C@@H]2c2cccs2)cc1Cl` (racemic) is reported as less than 30 min (female CD-1 mouse; liver microsomes; 80 nM; pH 7.4).
The half-life of `CCS(=O)(=O)Nc1cccc(-c2cn(C)c(=O)c3ccccc23)c1` is reported as 11 min (mouse; liver microsomes).
`O=C(OC(C(F)(F)F)C(F)(F)F)N1Cc2ccc(OCCN3CCOCC3)cc2C1` gave a half-life of 7 min (mouse; liver microsomes).
`N=C(N)NCc1ccc(NC(=O)C23CCC(C(=O)Nc4ccc(C5=CCN(C(=N)N)CC5)cc4)(CC2)CC3)cc1` gave a half-life of greater than 60 min (CD-1 mouse; liver microsomes; 1 µM).
With `CC1=C(C(N)=O)C(=O)/C(=C\c2cc(C)n(-c3ccccc3C(F)(F)F)c2C)N1` the half-life was 19 min (mouse; liver microsomes; 1 µM).
The half-life of `CCCCOC(=O)NS(=O)(=O)c1sc(CC(C)C)cc1-c1ccc(OC(F)(F)F)c(Cn2ccnc2)c1` is reported as 103 min (mouse; liver microsomes; 1 µM; pH 7.4).
For `CCOC(=O)C1=C(C)N/C(=C/c2cc(C)n(-c3ccc(F)cc3F)c2C)C1=O`, the half-life was 23 min (mouse; liver microsomes; 1 µM).
`C=CC(=O)Nc1cc(F)c(N2CCC[C@@H](Nc3ncc(Cl)c(-c4c[nH]c5ccccc45)n3)C2)cc1C` gave a half-life of 3.9 min (mouse; liver microsomes).
With `O=S(=O)(Nc1cccc(-c2nnn[nH]2)c1)c1cc(C(F)(F)F)cc(C(F)(F)F)c1` the half-life was 535 min (mouse; liver microsomes).
`CCOC(=O)C1=C(C)N/C(=C/c2cc(C)n(-c3ccc(Br)cc3)c2C)C1=O` gave a half-life of 28 min (mouse; liver microsomes; 1 µM).
The half-life of `O=C(CC1Cc2ccccc2C1)N[C@H](CN1CCCC1)[C@H](O)c1ccc2c(c1)OCCO2` is reported as 2.5 min (mouse; liver microsomes).
`Cc1ccc(S(=O)(=O)Nc2cccc(-c3nnn[nH]3)c2)cc1C` has a half-life of 50 min (mouse; liver microsomes).
For `CCOc1c(O)cc(Br)c2c1CN1CCc3cc(OCC(F)F)c(O)cc3[C@@H]1C2`, the half-life was 9.63 min (mouse; liver S9; 2 µM; pH 7.4).
With `CNC(=O)c1ccccc1Nc1cc(Nc2cc(C)c(C3CCN(CCCCCCNC(=O)COc4cccc5c4C(=O)N(C4CCC(=O)NC4=O)C5=O)CC3)cc2OC(C)C)ncc1C(F)(F)F` (stereo not drawn) the half-life was 27 min (mouse; liver microsomes).
With `COc1ccc2cc(C(=O)Nc3ccc4c(c3)CN(C3CCC(=O)NC3=O)C4=O)ccc2c1` (stereo not drawn) the half-life was 180 min (mouse; liver microsomes; 2 µM).
With `CCCN(C)Cc1cc(-c2[nH]c3cccc(F)c3c(=O)c2C)ccc1Cc1ccc(OC(F)(F)F)cc1` the half-life was 3.47 min (mouse; liver microsomes).
`CNC(=O)[C@H](Cc1c[nH]cn1)NC(=O)CN(CCCc1ccccc1)CC(=O)O` gave a half-life of greater than 40 min (male mouse; liver microsomes; 1 µM; pH 7.4).
`CN1CCC(Cc2cccc(CNC3(c4ccc(F)cc4)CCCC3)c2)CC1(C)C` (racemic) gave a half-life of roughly 60 min (mouse; liver microsomes; 4.6 µM; pH 7.5).
With `O=S(=O)(Nc1cccc(-c2nnn[nH]2)c1)c1ccc(F)c(F)c1` the half-life was 346 min (mouse; liver microsomes).
With `CC(C)Oc1cccc(-c2cnc(N3CCC(C(N)=O)CC3)s2)c1` the half-life was greater than 30 min (mouse; liver microsomes; 1 µM).
`CCOC(=O)C1=C(C)N/C(=C/c2cc(C)n(-c3ccc(CN4CCOCC4)cc3)c2C)C1=O` gave a half-life of 31 min (mouse; liver microsomes; 1 µM).
`C/C=C/C[C@H](C)[C@@H](OC)[C@@H](C)[C@H](O)C[C@H]1OC(=O)C=C[C@H]1CC` has a half-life of less than 15 min (mouse; liver microsomes).
With `CCCC[S+]([O-])c1sc2nc(-c3cccs3)ccc2c1N` (stereo not drawn) the half-life was 13 min (female CD-1 mouse; liver S9; 2 µM; pH 7.5).
`O=C(N[C@H](Cc1c[nH]c2ccccc12)C(=O)Nc1ccncc1)c1ccc(-c2cccc(F)c2)cc1F` gave a half-life of 27 min (mouse; liver microsomes).
The half-life of `CCOC(=O)C1=C(C)N/C(=C/c2cc(C)n(-c3cccnc3)c2C)C1=O` is reported as 21 min (mouse; liver microsomes; 1 µM).
`CN(C)CCN1CCN(c2nc(NCc3cccc(Cl)c3)c3cc(-c4ccc(=O)n(C)c4)ccc3n2)CC1` has a half-life of 53 min (mouse; liver microsomes).
With `CCCCOC(=O)NS(=O)(=O)c1sc(CC(C)C)cc1-c1cccc2c1CN(C(C)=O)C2` the half-life was 6.9 min (mouse; liver microsomes; 1 µM; pH 7.4).
The half-life of `CC[C@@H]1C=CC(=O)O[C@@H]1C[C@@H](O)[C@H](C)[C@H](OC)[C@@H](C)Cc1ccc(F)cc1` is reported as less than 2.3 min (mouse; liver microsomes).
`CCOC(=O)NS(=O)(=O)c1sc(CC(C)C)cc1-c1ccc2c(c1)CN(C(C)=O)C2` has a half-life of 21 min (mouse; liver microsomes; 1 µM; pH 7.4).
For `O=C1CCN(C(=O)Nc2ccc(F)c(C(F)F)c2)[C@@H]2CCCC[C@H]12`, the half-life was greater than 32 min (mouse; liver microsomes).
The half-life of `Cc1cccc(C(=O)Nc2nc(-c3ccccn3)cs2)c1` is reported as 6 min (CD-1 mouse; liver microsomes; 39.6 µM; pH 7.4).
With `O=C(O)CN(CCCc1ccccc1)CC(=O)N[C@H](CO)Cc1c[nH]cn1` the half-life was greater than 40 min (male mouse; liver microsomes; 1 µM; pH 7.4).
With `C=CC(=O)Nc1cc(OC)c(N2CCC[C@@H](Nc3ncc(Cl)c(-c4c[nH]c5ccccc45)n3)C2)cc1C` the half-life was 4.3 min (mouse; liver microsomes).
